# Results: ChEMBL document CHEMBL1125826, “Synthesis and biological activity of 5-amino- and 5-hydroxyquinolones, and the overwhelming influence of the remote N1-substituent in determining the structure-activity relationship” (1991)
# Assays:
# Assay type in all cases: functional
# [1] = biological target: DNA gyrase (Escherichia coli) (UniProt P0AES6+P0AES4); test: Minimum inhibitory concentration against Escherichia coli DNA-gyrase in supercoiling assay
# Staphylococcus aureus [2] = test: Antibacterial activity was determined against gram positive organism, Staphylococcus aureus H228
# How it was run: (§1)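 MIC (µg/mL) by standard microtitration against a panel of 10 Gram-positive and Gram-negative organisms; values averaged from multiple experiments.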
# Streptococcus pyogenes [3] = test: Antibacterial activity was determined against gram positive organism, Streptococcus pyogenes C203; how it was run: as §1
# Pseudomonas aeruginosa = test: Antibacterial activity was determined against gram negative organism, Pseudomonas aeruginosa UI-18; how it was run: as §1
# Staphylococcus aureus [4] = test: Antibacterial activity was determined against gram positive organism, Staphylococcus aureus UC76; how it was run: as §1
# Streptococcus pyogenes [5] = test: The in vivo potency was determined in female charles river CD-1 mice infected with Streptococcus pyogenes after sc administration; conditions: for ED50: Streptococcus pyogenes, sc, read-out: PD50
# How it was run: (§2)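 Acute lethal systemic infection in female CD-1 mice, 16 mice per route; single subcutaneous dose given at the time of challenge; median protective dose (PD50, mg/kg) determined.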
# Bacteria [6] = test: MIC ratio measured as the mean MICs of gram-positive bacteria
# How it was run: (§3)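 Geometric mean of the microtitration MICs (µg/mL) over the Gram-negative organisms, and separately over the Gram-positive organisms, of the 10-strain panel; individual MICs averaged from multiple experiments.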
# Enterococcus faecalis = test: Antibacterial activity was determined against gram positive organism, Streptococcus faecalis MGH-2; how it was run: as §1
# Escherichia coli [7] = test: Antibacterial activity was determined against gram negative organism, Escherichia coli vogel; how it was run: as §1
# Streptococcus pneumoniae [8] = test: Antibacterial activity was determined against gram positive organism, Streptococcus pneumoniae SV-1; how it was run: as §1
# Klebsiella pneumoniae = test: Antibacterial activity was determined against gram negative organism, Klebsiella pneumoniae MGH-2; how it was run: as §1
# Enterobacter cloacae = test: Antibacterial activity was determined against gram negative organism, Enterobacter cloacae MA2646
# Escherichia coli [9] = test: The in vivo potency was determined in female charles river CD-1 mice infected with Escherichia coli after peroral administration; conditions: for ED50: Escherichia coli, po, read-out: PD50
# How it was run: (§4)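 Acute lethal systemic infection in female CD-1 mice, 16 mice per route; single dose given orally by gavage at the time of challenge; median protective dose (PD50, mg/kg) determined.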
# Streptococcus pyogenes [10] = test: The in vivo potency was determined in female charles river CD-1 mice infected with Streptococcus pyogenes after peroral administration; conditions: for ED50: Streptococcus pyogenes, po, read-out: PD50; how it was run: as §4
# Streptococcus pneumoniae [11] = test: The in vivo potency was determined in female charles river CD-1 mice infected with Streptococcus pneumoniae after peroral administration; conditions: for ED50: Streptococcus pneumoniae, po, read-out: PD50; how it was run: as §4
# Escherichia coli [12] = test: The in vivo potency was determined in female charles river CD-1 mice infected with Escherichia coli after sc administration; conditions: for ED50: Escherichia coli, sc, read-out: PD50; how it was run: as §2
# Bacteria [13] = test: Antibacterial activity was determined against gram negative organism, Providencia rettgeri. M1771; how it was run: as §1
# Streptococcus pneumoniae [14] = test: The in vivo potency was determined in female charles river CD-1 mice infected with Streptococcus pneumoniae after sc administration; conditions: for ED50: Streptococcus pneumoniae, sc, read-out: PD50; how it was run: as §2
# Bacteria [15] = test: MIC ratio measured as the mean MICs of gram-negative bacteria; how it was run: as §3
# [16] = Staphylococcus aureus, read-out: MIC
# [17] = Streptococcus pyogenes, read-out: MIC
# [18] = Pseudomonas aeruginosa, read-out: MIC
# [19] = Enterococcus faecalis, read-out: MIC
# [20] = Escherichia coli, read-out: MIC
# [21] = Streptococcus pneumoniae, read-out: MIC
# [22] = Klebsiella pneumoniae, read-out: MIC
# [23] = Enterobacter cloacae, read-out: MIC
smiles,measurement,setting,value
NC1CCN(c2c(F)cc3c(=O)c(C(=O)O)cn(C4CC4)c3c2F)C1 (stereo not given),MIC,[1],0.1 µg/mL
same,MIC,Staphylococcus aureus [2]; [16],0.05 µg/mL
same,MIC,Streptococcus pyogenes [3]; [17],0.05 µg/mL
same,MIC,Pseudomonas aeruginosa; [18],0.1 µg/mL
same,MIC,Staphylococcus aureus [4]; [16],0.013 µg/mL
same,ED50,Streptococcus pyogenes [5],6 mg/kg
same,Geometric mean MIC over Gram-positive bacteria (µg/mL),Bacteria [6],0.044
same,MIC,Enterococcus faecalis; [19],0.1 µg/mL
same,MIC,Escherichia coli [7]; [20],0.013 µg/mL
same,MIC,Streptococcus pneumoniae [8]; [21],0.05 µg/mL
same,MIC,Klebsiella pneumoniae; [22],0.025 µg/mL
same,MIC,Enterobacter cloacae; [23],0.013 µg/mL
same,ED50,Escherichia coli [9],0.9 mg/kg
same,ED50,Streptococcus pyogenes [10],15 mg/kg
same,ED50,Streptococcus pneumoniae [11],8 mg/kg
same,ED50,Escherichia coli [12],0.2 mg/kg
same,MIC,"Bacteria [13]; Bacteria, read-out: MIC",0.05 µg/mL
same,ED50,Streptococcus pneumoniae [14],2 mg/kg
same,Geometric mean MIC over Gram-negative bacteria (µg/mL),Bacteria [15],0.029
NC1CCN(c2c(F)cc3c(=O)c(C(=O)O)cn(C4CC4)c3c2Cl)C1 (stereo in doubt; 1f-4) [CLINAFLOXACIN],MIC,Staphylococcus aureus [2],0.1 µg/mL
same,MIC,Streptococcus pyogenes [3]; [17],0.1 µg/mL
same,MIC,Pseudomonas aeruginosa,0.2 µg/mL
same,MIC,Staphylococcus aureus [4]; [16],0.025 µg/mL
same,ED50,Streptococcus pyogenes [5],4 mg/kg
same,Geometric mean MIC over Gram-positive bacteria (µg/mL),Bacteria [6],0.075
same,MIC,Enterococcus faecalis; [19],0.1 µg/mL
same,MIC,Escherichia coli [7]; [20],0.025 µg/mL
same,MIC,Streptococcus pneumoniae [8],0.1 µg/mL
same,MIC,Klebsiella pneumoniae; [22],0.05 µg/mL
same,MIC,Enterobacter cloacae; [23],0.025 µg/mL
same,ED50,Escherichia coli [9],3 mg/kg
same,PD50,Streptococcus pyogenes [10],43 mg/kg
same,PD50,Streptococcus pneumoniae [11],97 mg/kg
same,ED50,Escherichia coli [12],0.5 mg/kg
same,MIC,Bacteria [13],0.1 µg/mL
same,PD50,Streptococcus pneumoniae [14],11 mg/kg
CCNCC1CCN(c2c(F)c(N)c3c(=O)c(C(=O)O)cn(C4CC4)c3c2F)C1 (stereo not given),MIC,[1],0.5 µg/mL
same,MIC,Staphylococcus aureus [2]; [16],0.013 µg/mL
same,MIC,Streptococcus pyogenes [3]; [17],0.013 µg/mL
same,MIC,Pseudomonas aeruginosa; [18],0.2 µg/mL
same,MIC,Staphylococcus aureus [4]; [16],0.003 µg/mL
same,ED50,Streptococcus pyogenes [5],5 mg/kg
same,Geometric mean MIC over Gram-positive bacteria (µg/mL),Bacteria [6],0.0082
same,MIC,Enterococcus faecalis; [19],0.025 µg/mL
same,MIC,Escherichia coli [7]; [20],0.05 µg/mL
same,MIC,Streptococcus pneumoniae [8]; [21],0.003 µg/mL
same,MIC,Klebsiella pneumoniae; [22],0.05 µg/mL
same,MIC,Enterobacter cloacae; [23],0.05 µg/mL
same,ED50,Escherichia coli [9],16 mg/kg
same,ED50,Streptococcus pyogenes [10],16 mg/kg
same,ED50,Streptococcus pneumoniae [11],5 mg/kg
same,ED50,Escherichia coli [12],2 mg/kg
same,MIC,"Bacteria [13]; Bacteria, read-out: MIC",0.1 µg/mL
same,ED50,Streptococcus pneumoniae [14],3 mg/kg
same,Geometric mean MIC over Gram-negative bacteria (µg/mL),Bacteria [15],0.075
CCNCC1CCN(c2c(F)cc3c(=O)c(C(=O)O)cn(C4CC4)c3c2F)C1 (stereo not given) [PD-117558],MIC,[1],0.25 µg/mL
same,MIC,Staphylococcus aureus [2]; [16],0.05 µg/mL
same,MIC,Streptococcus pyogenes [3]; [17],0.025 µg/mL
same,MIC,Pseudomonas aeruginosa; [18],0.4 µg/mL
same,MIC,Staphylococcus aureus [4]; [16],0.013 µg/mL
same,ED50,Streptococcus pyogenes [5],2 mg/kg
same,Geometric mean MIC over Gram-positive bacteria (µg/mL),Bacteria [6],0.025
same,MIC,Enterococcus faecalis; [19],0.025 µg/mL
same,MIC,Escherichia coli [7]; [20],0.05 µg/mL
same,MIC,Streptococcus pneumoniae [8]; [21],0.025 µg/mL
same,MIC,Klebsiella pneumoniae; [22],0.1 µg/mL
same,MIC,Enterobacter cloacae; [23],0.1 µg/mL
same,ED50,Escherichia coli [9],4 mg/kg
same,ED50,Streptococcus pyogenes [10],5 mg/kg
same,ED50,Streptococcus pneumoniae [11],2 mg/kg
same,ED50,Escherichia coli [12],1 mg/kg
same,MIC,"Bacteria [13]; Bacteria, read-out: MIC",0.2 µg/mL
same,ED50,Streptococcus pneumoniae [14],0.5 mg/kg
same,Geometric mean MIC over Gram-negative bacteria (µg/mL),Bacteria [15],0.13
C[C@@H]1CN(c2c(F)c(N)c3c(=O)c(C(=O)O)cn(C4CC4)c3c2F)C[C@H](C)N1 [SPARFLOXACIN],MIC,[1],2.5 µg/mL
same,MIC,Staphylococcus aureus [2]; [16],0.05 µg/mL
same,MIC,Streptococcus pyogenes [3]; [17],0.1 µg/mL
same,MIC,Pseudomonas aeruginosa; [18],0.8 µg/mL
same,MIC,Staphylococcus aureus [4]; [16],0.013 µg/mL
same,ED50,Streptococcus pyogenes [5],13 mg/kg
same,Geometric mean MIC over Gram-positive bacteria (µg/mL),Bacteria [6],0.05
same,MIC,Enterococcus faecalis; [19],0.1 µg/mL
same,MIC,Escherichia coli [7]; [20],0.025 µg/mL
same,MIC,Streptococcus pneumoniae [8]; [21],0.05 µg/mL
same,MIC,Klebsiella pneumoniae; [22],0.05 µg/mL
same,MIC,Enterobacter cloacae; [23],0.025 µg/mL
same,ED50,Escherichia coli [9],1 mg/kg
same,ED50,Streptococcus pyogenes [10],14 mg/kg
same,ED50,Streptococcus pneumoniae [11],17 mg/kg
same,ED50,Escherichia coli [12],0.4 mg/kg
same,MIC,"Bacteria [13]; Bacteria, read-out: MIC",0.2 µg/mL
same,ED50,Streptococcus pneumoniae [14],17 mg/kg
same,Geometric mean MIC over Gram-negative bacteria (µg/mL),Bacteria [15],0.087
NC1CCN(c2c(F)cc3c(=O)c(C(=O)O)cn(C4CC4)c3c2Cl)C1 (stereo in doubt; 1h-4) [CLINAFLOXACIN],MIC,Staphylococcus aureus [2],0.025 µg/mL
same,MIC,Streptococcus pyogenes [3],0.05 µg/mL
same,MIC,Pseudomonas aeruginosa,0.05 µg/mL
same,MIC,Staphylococcus aureus [4],0.013 µg/mL
same,PD50,Streptococcus pyogenes [5],4 mg/kg
same,Geometric mean MIC over Gram-positive bacteria (µg/mL),Bacteria [6],0.029
same,MIC,Enterococcus faecalis,0.05 µg/mL
same,MIC,Escherichia coli [7],0.025 µg/mL
same,MIC,Streptococcus pneumoniae [8],0.025 µg/mL
same,MIC,Klebsiella pneumoniae,0.025 µg/mL
same,MIC,Enterobacter cloacae,0.025 µg/mL
same,PD50,Escherichia coli [9],3 mg/kg
same,PD50,Streptococcus pyogenes [10],10 mg/kg
same,PD50,Streptococcus pneumoniae [11],14 mg/kg
same,PD50,Escherichia coli [12],0.6 mg/kg
same,MIC,Bacteria [13],0.025 µg/mL
same,PD50,Streptococcus pneumoniae [14],5 mg/kg
